Assays:
[1] = target: Adrenergic receptor alpha (Rattus norvegicus) (UniProt P15823+P23944+P43140+P22086+P19328+P22909); assay: Relative affinity for Alpha 2 over Alpha 1 adrenergic receptors; format: protein assay
[2] = target: T1, Adrenergic receptor alpha-1 (Rattus norvegicus, UniProt P15823+P23944+P43140); assay: Displacement of [3H]-prazosin from Alpha-1 adrenergic receptor of rat brain membranes; format: cell membranes, Membrane
T1 sequence (P15823 whole entry): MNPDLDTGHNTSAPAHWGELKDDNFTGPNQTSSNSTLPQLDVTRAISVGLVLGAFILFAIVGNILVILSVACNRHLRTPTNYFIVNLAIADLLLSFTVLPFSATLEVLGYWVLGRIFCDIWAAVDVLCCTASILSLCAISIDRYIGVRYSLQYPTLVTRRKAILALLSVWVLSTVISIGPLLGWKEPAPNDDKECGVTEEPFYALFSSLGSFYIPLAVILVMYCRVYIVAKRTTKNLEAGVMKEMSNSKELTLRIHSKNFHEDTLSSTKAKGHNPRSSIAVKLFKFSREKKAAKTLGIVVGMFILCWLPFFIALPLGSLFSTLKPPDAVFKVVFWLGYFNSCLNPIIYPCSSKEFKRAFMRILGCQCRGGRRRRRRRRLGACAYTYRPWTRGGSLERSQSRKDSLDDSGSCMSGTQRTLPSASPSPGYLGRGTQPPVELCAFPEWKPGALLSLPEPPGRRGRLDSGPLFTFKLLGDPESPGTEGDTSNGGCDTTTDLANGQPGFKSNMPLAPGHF
T1 sequence (P23944 whole entry): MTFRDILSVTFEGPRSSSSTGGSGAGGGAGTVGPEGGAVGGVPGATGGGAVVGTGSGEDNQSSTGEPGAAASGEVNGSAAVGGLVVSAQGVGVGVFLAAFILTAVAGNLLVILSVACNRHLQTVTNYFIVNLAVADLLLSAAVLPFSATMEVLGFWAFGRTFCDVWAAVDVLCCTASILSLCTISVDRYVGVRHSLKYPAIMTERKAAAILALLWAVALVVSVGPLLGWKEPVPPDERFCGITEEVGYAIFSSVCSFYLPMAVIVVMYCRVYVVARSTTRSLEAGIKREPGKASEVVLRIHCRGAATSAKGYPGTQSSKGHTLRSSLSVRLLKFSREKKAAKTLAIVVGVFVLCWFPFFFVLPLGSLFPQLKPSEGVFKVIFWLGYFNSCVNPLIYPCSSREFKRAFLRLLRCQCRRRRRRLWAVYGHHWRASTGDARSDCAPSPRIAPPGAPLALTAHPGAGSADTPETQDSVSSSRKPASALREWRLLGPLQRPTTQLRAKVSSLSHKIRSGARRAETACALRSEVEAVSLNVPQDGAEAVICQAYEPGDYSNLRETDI
T1 sequence (P43140 whole entry): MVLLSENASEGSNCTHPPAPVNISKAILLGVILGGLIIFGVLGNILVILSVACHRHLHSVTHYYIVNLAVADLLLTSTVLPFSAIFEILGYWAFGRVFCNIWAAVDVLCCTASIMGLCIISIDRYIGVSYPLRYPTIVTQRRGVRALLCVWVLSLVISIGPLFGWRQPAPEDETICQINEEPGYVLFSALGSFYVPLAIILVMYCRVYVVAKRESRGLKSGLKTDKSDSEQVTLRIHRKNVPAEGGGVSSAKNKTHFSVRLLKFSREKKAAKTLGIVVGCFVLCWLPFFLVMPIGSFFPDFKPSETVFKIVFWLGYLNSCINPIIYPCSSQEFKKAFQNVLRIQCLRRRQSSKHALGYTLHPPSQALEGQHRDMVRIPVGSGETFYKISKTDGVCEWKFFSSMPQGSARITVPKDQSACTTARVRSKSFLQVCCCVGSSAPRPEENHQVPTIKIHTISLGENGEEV
In short: (§1)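 Rat brain membrane fractions incubated with 0.1 nM [3H]prazosin for α1 sites. Nonspecific binding defined with 10 μM phentolamine. IC50 (analog concentration reducing specific binding by 50%) converted to Ki by Ki = IC50(1 + [L]/Kd), where [L] is the radioligand concentration and Kd its equilibrium dissociation constant.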

[3] = target: T2, Adrenergic receptor alpha-2 (Rattus norvegicus, UniProt P22086+P19328+P22909); assay: Displacement of [3H]rauwolscine from Alpha-2 adrenergic receptor of rat brain membranes; format: cell membranes, Membrane
T2 sequence (P22086 whole entry): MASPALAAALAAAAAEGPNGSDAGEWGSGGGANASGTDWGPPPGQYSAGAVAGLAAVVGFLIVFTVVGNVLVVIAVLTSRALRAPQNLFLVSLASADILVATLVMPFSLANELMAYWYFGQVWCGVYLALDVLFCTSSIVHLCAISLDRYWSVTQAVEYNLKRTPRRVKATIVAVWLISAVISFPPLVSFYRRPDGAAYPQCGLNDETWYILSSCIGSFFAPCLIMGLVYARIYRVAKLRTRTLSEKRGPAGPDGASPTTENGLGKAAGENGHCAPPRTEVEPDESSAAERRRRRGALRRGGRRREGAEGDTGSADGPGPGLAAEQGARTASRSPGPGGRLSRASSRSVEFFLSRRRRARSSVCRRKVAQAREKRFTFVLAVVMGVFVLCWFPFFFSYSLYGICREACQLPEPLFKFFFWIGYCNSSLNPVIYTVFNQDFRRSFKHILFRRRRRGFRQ
T2 sequence (P19328 whole entry): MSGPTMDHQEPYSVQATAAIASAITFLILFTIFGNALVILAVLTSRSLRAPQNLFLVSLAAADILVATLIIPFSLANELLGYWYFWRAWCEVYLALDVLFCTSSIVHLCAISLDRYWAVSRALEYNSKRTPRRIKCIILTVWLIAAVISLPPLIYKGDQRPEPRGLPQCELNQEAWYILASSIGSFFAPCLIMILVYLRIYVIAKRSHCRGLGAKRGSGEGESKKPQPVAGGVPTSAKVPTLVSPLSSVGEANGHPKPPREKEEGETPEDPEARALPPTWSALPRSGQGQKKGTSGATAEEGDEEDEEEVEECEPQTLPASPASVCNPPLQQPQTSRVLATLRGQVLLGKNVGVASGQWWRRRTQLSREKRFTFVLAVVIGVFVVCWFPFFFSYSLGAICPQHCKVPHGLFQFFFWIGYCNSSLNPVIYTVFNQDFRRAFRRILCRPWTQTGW
T2 sequence (P22909 whole entry): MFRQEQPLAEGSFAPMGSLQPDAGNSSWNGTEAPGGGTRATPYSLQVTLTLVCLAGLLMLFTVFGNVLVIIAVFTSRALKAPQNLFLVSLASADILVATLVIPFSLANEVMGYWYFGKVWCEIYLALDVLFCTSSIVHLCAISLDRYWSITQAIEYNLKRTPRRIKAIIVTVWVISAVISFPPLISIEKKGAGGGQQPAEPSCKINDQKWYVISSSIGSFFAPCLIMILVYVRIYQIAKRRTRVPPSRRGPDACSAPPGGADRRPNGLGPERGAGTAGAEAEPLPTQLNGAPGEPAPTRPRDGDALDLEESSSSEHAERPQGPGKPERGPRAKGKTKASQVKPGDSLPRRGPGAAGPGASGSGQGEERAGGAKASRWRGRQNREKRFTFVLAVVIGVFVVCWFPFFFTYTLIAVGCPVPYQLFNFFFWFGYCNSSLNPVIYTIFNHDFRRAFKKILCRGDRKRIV
In short: as §1, with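 “0.2” for “0.1”, “[3H]rauwolscine” for “[3H]prazosin”, “α2” for “α1”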

Compound	Selectivity [1]	Ki [2] [nM]	Ki [3] [nM]
COc1ccc2c(c1)CCC=C2c1c[nH]cn1	2.81	1630	580
Cc1cc(C)c2c(c1)C(c1c[nH]cn1)CCC2 (stereo not given)	1.27	131	103
Cc1cc(C)c2c(c1)C(c1c[nH]cn1)=CCC2	12.8	2960	232
COc1ccc2c(c1)CCCC2c1c[nH]cn1 (stereo not given)	1.17	198	169
COc1cccc2c1CCCC2c1c[nH]cn1 (stereo not given)	2.48	243	98
Oc1cccc2c1CCCC2c1c[nH]cn1 (stereo not given)	2.01	126	63
C1=C(c2c[nH]cn2)c2cccc(OCc3ccccc3)c2CC1	3.09	8250	2670
COc1cccc2c1CCC=C2c1c[nH]cn1	2.1	2970	1420
Cc1cccc(C(C)c2c[nH]cn2)c1C (stereo not given)	44.4		
COc1ccc2c(c1)C(c1c[nH]cn1)=CCC2	9.03	14200	1570
Cc1cccc2c1CCCC2c1c[nH]cn1 (stereo not given)	2.01	191	95
Cc1cccc2c1CCC2c1c[nH]cn1 (stereo not given)	8.29	73	8.8
Cc1cccc2c1CCC=C2c1c[nH]cn1	32	992	31
COc1ccc2c(c1)C(c1c[nH]cn1)CCC2 (stereo not given)	8.81	1770	201

From ChEMBL document CHEMBL1130149, “Medetomidine analogs as alpha 2-adrenergic ligands. 3. Synthesis and biological evaluation of a new series of medetomidine analogs and their potential binding interactions with alpha 2-adrenoceptors involving a "methyl pocket"” (J Med Chem, 1997)
